Measurements from ChEMBL document CHEMBL1157526, “Development of novel beta-amyloid probes based on 3,5-diphenyl-1,2,4-oxadiazole” (Bioorg Med Chem, 2008).

Experiments:
[1] = Displacement of [125I]IMPY from amyloid beta (1-42) aggregates
Summary of the method: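 Synthetic Aβ(1–42) dissolved at 0.25 mg/mL in 10 mM sodium phosphate, 1 mM EDTA, pH 7.4, aggregated 42 h at 37 °C with gentle constant shaking. Competition against [125I]IMPY (2200 Ci/mmol, >95% radiochemical purity). Filter-bound radioactivity gamma-counted, specific binding under 15% of total. IC50 from displacement curves, Ki by Cheng-Prusoff. Mean ± SEM of 3–6 independent experiments.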

Blood [2] = experiment: Biodistribution in ddY mouse blood at 0.5 uCi, iv after 60 mins; assay type: ADME, organism-based; settings: in vivo, 1 h
Summary of the method: (§1)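 Normal male-unspecified ddY mice (5-week-old, 22–25 g) given radioiodinated ligand by tail-vein injection, killed at set times post-injection. Organs removed and weighed, radioactivity counted in a gamma counter. Expressed as % injected dose per gram, stomach as % injected dose per organ. Mean (s.d.) of 3–5 animals per time point.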

Blood [3] = experiment: Biodistribution in ddY mouse blood at 0.5 uCi, iv after 10 mins; assay type: ADME, organism-based; settings: in vivo; summary of the method: as §1
Brain [4] = experiment: Biodistribution in ddY mouse brain at 0.5 uCi, iv after 2 mins; assay type: ADME, organism-based; settings: in vivo; summary of the method: as §1
Spleen [5] = experiment: Biodistribution in ddY mouse spleen at 0.5 uCi, iv after 60 mins; assay type: ADME, organism-based; settings: in vivo, 1 h; summary of the method: as §1
Stomach [6] = experiment: Biodistribution in ddY mouse stomach at 0.5 uCi, iv after 2 mins; assay type: ADME, organism-based; settings: in vivo; summary of the method: as §1
Liver [7] = experiment: Biodistribution in ddY mouse liver at 0.5 uCi, iv after 60 mins; assay type: ADME, organism-based; settings: in vivo, 1 h; summary of the method: as §1
Blood [8] = experiment: Biodistribution in ddY mouse blood at 0.5 uCi, iv after 30 mins; assay type: ADME, organism-based; settings: in vivo, 0.5 h; summary of the method: as §1
Kidney [9] = experiment: Biodistribution in ddY mouse kidney at 0.5 uCi, iv after 10 mins; assay type: ADME, organism-based; settings: in vivo; summary of the method: as §1
Heart [10] = experiment: Biodistribution in ddY mouse heart at 0.5 uCi, iv after 60 mins; assay type: ADME, organism-based; settings: in vivo, 1 h; summary of the method: as §1
Brain [11] = experiment: Biodistribution in ddY mouse brain at 0.5 uCi, iv after 30 mins; assay type: ADME, organism-based; settings: in vivo, 0.5 h; summary of the method: as §1
Spleen [12] = experiment: Biodistribution in ddY mouse spleen at 0.5 uCi, iv after 2 mins; assay type: ADME, organism-based; settings: in vivo; summary of the method: as §1
Kidney [13] = experiment: Biodistribution in ddY mouse kidney at 0.5 uCi, iv after 30 mins; assay type: ADME, organism-based; settings: in vivo, 0.5 h; summary of the method: as §1
Kidney [14] = experiment: Biodistribution in ddY mouse kidney at 0.5 uCi, iv after 60 mins; assay type: ADME, organism-based; settings: in vivo, 1 h; summary of the method: as §1
Liver [15] = experiment: Biodistribution in ddY mouse liver at 0.5 uCi, iv after 30 mins; assay type: ADME, organism-based; settings: in vivo, 0.5 h; summary of the method: as §1
Pancreas [16] = experiment: Biodistribution in ddY mouse pancreas at 0.5 uCi, iv after 60 mins; assay type: ADME, organism-based; settings: in vivo, 1 h; summary of the method: as §1
Brain [17] = experiment: Biodistribution in ddY mouse brain at 0.5 uCi, iv after 10 mins; assay type: ADME, organism-based; settings: in vivo; summary of the method: as §1
Intestine [18] = experiment: Biodistribution in ddY mouse intestine at 0.5 uCi, iv after 10 mins; assay type: ADME, organism-based; settings: in vivo; summary of the method: as §1
Liver [19] = experiment: Biodistribution in ddY mouse liver at 0.5 uCi, iv after 2 mins; assay type: ADME, organism-based; settings: in vivo; summary of the method: as §1
Heart [20] = experiment: Biodistribution in ddY mouse heart at 0.5 uCi, iv after 10 mins; assay type: ADME, organism-based; settings: in vivo; summary of the method: as §1
Intestine [21] = experiment: Biodistribution in ddY mouse intestine at 0.5 uCi, iv after 60 mins; assay type: ADME, organism-based; settings: in vivo, 1 h; summary of the method: as §1
Liver [22] = experiment: Biodistribution in ddY mouse liver at 0.5 uCi, iv after 10 mins; assay type: ADME, organism-based; settings: in vivo; summary of the method: as §1
Spleen [23] = experiment: Biodistribution in ddY mouse spleen at 0.5 uCi, iv after 10 mins; assay type: ADME, organism-based; settings: in vivo; summary of the method: as §1
Pancreas [24] = experiment: Biodistribution in ddY mouse pancreas at 0.5 uCi, iv after 2 mins; assay type: ADME, organism-based; settings: in vivo; summary of the method: as §1
Intestine [25] = experiment: Biodistribution in ddY mouse intestine at 0.5 uCi, iv after 30 mins; assay type: ADME, organism-based; settings: in vivo, 0.5 h; summary of the method: as §1
Pancreas [26] = experiment: Biodistribution in ddY mouse pancreas at 0.5 uCi, iv after 30 mins; assay type: ADME, organism-based; settings: in vivo, 0.5 h; summary of the method: as §1
Pancreas [27] = experiment: Biodistribution in ddY mouse pancreas at 0.5 uCi, iv after 10 mins; assay type: ADME, organism-based; settings: in vivo; summary of the method: as §1
Spleen [28] = experiment: Biodistribution in ddY mouse spleen at 0.5 uCi, iv after 30 mins; assay type: ADME, organism-based; settings: in vivo, 0.5 h; summary of the method: as §1
Brain [29] = experiment: Biodistribution in ddY mouse brain at 0.5 uCi, iv after 60 mins; assay type: ADME, organism-based; settings: in vivo, 1 h; summary of the method: as §1
Heart [30] = experiment: Biodistribution in ddY mouse heart at 0.5 uCi, iv after 30 mins; assay type: ADME, organism-based; settings: in vivo, 0.5 h; summary of the method: as §1
Stomach [31] = experiment: Biodistribution in ddY mouse stomach at 0.5 uCi, iv after 60 mins; assay type: ADME, organism-based; settings: in vivo, 1 h; summary of the method: as §1
Intestine [32] = experiment: Biodistribution in ddY mouse intestine at 0.5 uCi, iv after 2 mins; assay type: ADME, organism-based; settings: in vivo; summary of the method: as §1
Blood [33] = experiment: Biodistribution in ddY mouse blood at 0.5 uCi, iv after 2 mins; assay type: ADME, organism-based; settings: in vivo; summary of the method: as §1
Heart [34] = experiment: Biodistribution in ddY mouse heart at 0.5 uCi, iv after 2 mins; assay type: ADME, organism-based; settings: in vivo; summary of the method: as §1
Kidney [35] = experiment: Biodistribution in ddY mouse kidney at 0.5 uCi, iv after 2 mins; assay type: ADME, organism-based; settings: in vivo; summary of the method: as §1
Stomach [36] = experiment: Biodistribution in ddY mouse stomach at 0.5 uCi, iv after 10 mins; assay type: ADME, organism-based; settings: in vivo; summary of the method: as §1
Stomach [37] = experiment: Biodistribution in ddY mouse stomach at 0.5 uCi, iv after 30 mins; assay type: ADME, organism-based; settings: in vivo, 0.5 h; summary of the method: as §1

Ki [1] [nM]	Drug uptake (Blood [2]) [% ID/g]	Drug uptake (Blood [3]) [% ID/g]	Drug uptake (Brain [4]) [% ID/g]	Drug uptake (Spleen [5]) [% ID/g]	Drug uptake (Stomach [6]) [% ID/organ]	Drug uptake (Liver [7]) [% ID/g]	Drug uptake (Blood [8]) [% ID/g]	Drug uptake (Kidney [9]) [% ID/g]	Drug uptake (Heart [10]) [% ID/g]	Drug uptake (Brain [11]) [% ID/g]	Drug uptake (Spleen [12]) [% ID/g]	Drug uptake (Kidney [13]) [% ID/g]	Drug uptake (Kidney [14]) [% ID/g]	Drug uptake (Liver [15]) [% ID/g]	Drug uptake (Pancreas [16]) [% ID/g]	Drug uptake (Brain [17]) [% ID/g]	Drug uptake (Intestine [18]) [% ID/g]	Drug uptake (Liver [19]) [% ID/g]	Drug uptake (Heart [20]) [% ID/g]	SMILES	other results
14.3																				CNc1ccc(-c2nc(-c3ccc(I)cc3)no2)cc1	
	1.54	1.84	1.44	2.14	1.08	7.3	1.52	5.3	1.27	2.56	4.58	3.39	3.02	8.53	1.88	1.98	2.83	14.62	3.05	CNc1ccc(-c2nc(-c3ccc([125I])cc3)no2)cc1	Drug uptake (Intestine [21]): 8.46 % ID/g; Drug uptake (Liver [22]): 12.37 % ID/g; Drug uptake (Spleen [23]): 4.7 % ID/g; Drug uptake (Pancreas [24]): 3.34 % ID/g; Drug uptake (Intestine [25]): 5.67 % ID/g; Drug uptake (Pancreas [26]): 3.06 % ID/g; Drug uptake (Pancreas [27]): 3.91 % ID/g; Drug uptake (Spleen [28]): 2.84 % ID/g; Drug uptake (Brain [29]): 2.7 % ID/g; Drug uptake (Heart [30]): 1.68 % ID/g; Drug uptake (Stomach [31]): 7.38 % ID/organ; Drug uptake (Intestine [32]): 1.36 % ID/g; Drug uptake (Blood [33]): 3.54 % ID/g; Drug uptake (Heart [34]): 9.51 % ID/g; Drug uptake (Kidney [35]): 9.53 % ID/g; Drug uptake (Stomach [36]): 2.32 % ID/organ; Drug uptake (Stomach [37]): 4.89 % ID/organ
47.1																				Oc1ccc(-c2nc(-c3ccc(I)cc3)no2)cc1	
15.4																				CN(C)c1ccc(-c2nc(-c3ccc(I)cc3)no2)cc1	
4.3																				COc1ccc(-c2nc(-c3ccc(I)cc3)no2)cc1	
	1.56	2.41	1.07	2.41	1.28	5.15	1.79	7.67	1.24	2.23	6.26	4.81	3.31	5.89	2.47	1.45	2.4	13.94	4.81	CN(C)c1ccc(-c2nc(-c3ccc([125I])cc3)no2)cc1	Drug uptake (Intestine [21]): 5.37 % ID/g; Drug uptake (Liver [22]): 8.27 % ID/g; Drug uptake (Spleen [23]): 4.56 % ID/g; Drug uptake (Pancreas [24]): 3.17 % ID/g; Drug uptake (Intestine [25]): 4.12 % ID/g; Drug uptake (Pancreas [26]): 2.86 % ID/g; Drug uptake (Pancreas [27]): 3.8 % ID/g; Drug uptake (Spleen [28]): 3.11 % ID/g; Drug uptake (Brain [29]): 2.32 % ID/g; Drug uptake (Heart [30]): 2.2 % ID/g; Drug uptake (Stomach [31]): 5.75 % ID/organ; Drug uptake (Intestine [32]): 1.59 % ID/g; Drug uptake (Blood [33]): 5.42 % ID/g; Drug uptake (Heart [34]): 11.04 % ID/g; Drug uptake (Kidney [35]): 7.83 % ID/g; Drug uptake (Stomach [36]): 3.28 % ID/organ; Drug uptake (Stomach [37]): 4.8 % ID/organ
	1.12	1.63	2.06	1.34	0.62	4.44	1.23	6.22	1.35	2.82	4.41	3.85	2.95	6.13	1.45	2.76	3.53	11.92	4.44	COc1ccc(-c2nc(-c3ccc([125I])cc3)no2)cc1	Drug uptake (Intestine [21]): 8.21 % ID/g; Drug uptake (Liver [22]): 9.35 % ID/g; Drug uptake (Spleen [23]): 3.62 % ID/g; Drug uptake (Pancreas [24]): 4.55 % ID/g; Drug uptake (Intestine [25]): 6.62 % ID/g; Drug uptake (Pancreas [26]): 2.84 % ID/g; Drug uptake (Pancreas [27]): 4.94 % ID/g; Drug uptake (Spleen [28]): 2.13 % ID/g; Drug uptake (Brain [29]): 2.01 % ID/g; Drug uptake (Heart [30]): 1.84 % ID/g; Drug uptake (Stomach [31]): 3.16 % ID/organ; Drug uptake (Intestine [32]): 1.7 % ID/g; Drug uptake (Blood [33]): 1.96 % ID/g; Drug uptake (Heart [34]): 11.3 % ID/g; Drug uptake (Kidney [35]): 8.77 % ID/g; Drug uptake (Stomach [36]): 1.64 % ID/organ; Drug uptake (Stomach [37]): 2.46 % ID/organ
14.2																				Nc1ccc(-c2nc(-c3ccc(I)cc3)no2)cc1	
	2.99	2.32	1.61	5.02	0.92	12.33	3.09	6.94	3.51	3.32	6.13	5.86	5.15	14.89	2.83	2.48	3.08	21.36	4.02	Nc1ccc(-c2nc(-c3ccc([125I])cc3)no2)cc1	Drug uptake (Intestine [21]): 8.33 % ID/g; Drug uptake (Liver [22]): 17.37 % ID/g; Drug uptake (Spleen [23]): 8.87 % ID/g; Drug uptake (Pancreas [24]): 3.69 % ID/g; Drug uptake (Intestine [25]): 5.84 % ID/g; Drug uptake (Pancreas [26]): 3.36 % ID/g; Drug uptake (Pancreas [27]): 3.88 % ID/g; Drug uptake (Spleen [28]): 6.89 % ID/g; Drug uptake (Brain [29]): 3.29 % ID/g; Drug uptake (Heart [30]): 3.48 % ID/g; Drug uptake (Stomach [31]): 5.15 % ID/organ; Drug uptake (Intestine [32]): 1.5 % ID/g; Drug uptake (Blood [33]): 4.55 % ID/g; Drug uptake (Heart [34]): 9.29 % ID/g; Drug uptake (Kidney [35]): 8.24 % ID/g; Drug uptake (Stomach [36]): 1.7 % ID/organ; Drug uptake (Stomach [37]): 4.05 % ID/organ
